Here are results for twelve compounds from article PMC3276733 (Journal of Medicinal Chemistry, 2012).

Test [1] relates to tadpoles. To be noted: cited from earlier work.
Test [2] deals with rat α1β2γ2L GABAA receptors expressed in Xenopus laevis oocytes (Rattus norvegicus, UniProt P62813). The class given is cell-based. To be noted: 2 μM GABA, compound up to 10 μM. In short, it runs like this:
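Rat α1, β2, γ2L cRNA (equal parts, 20-40 ng total) injected into defolliculated stage V-VI oocytes, which were held at 18 °C in supplemented ND96 (pH 7.4) and recorded 2-5 days later. Two-electrode voltage clamp at −70 mV. Response was the current ratio with/without compound, against 2 μM GABA. Direct gating: 10 μM compound without GABA, as a ratio to the 2 μM GABA current. ≥4 oocytes; SEM.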

Test [3] concerns the target α1(Q241L)β2γ2L GABAA receptors (Rattus norvegicus, UniProt P62813, Q268L). The test is described as follows: Potentiation of GABA currents in oocytes expressing the steroid-insensitive α1. The class given is cell-based. As to conditions: GABA 2 TM, −70 mV, 4 WT and 4 mutant oocytes.
The test system of test [4] is tadpoles. The test is described as follows: Tadpole loss of righting reflex. It counts as in vivo. To be noted: loss of swimming reflex; None = all tadpoles had a swimming response at 10 μM.
[5] abbreviates: read-out: tadpole LRR EC50, loss of righting reflex, literature values ref 14.

SMILES strings stand for the structures. Where two headings read alike, the source gives them in different places.

Usually EC50 stands for the concentration giving half of the maximal effect. `C[C@@]12CC[C@H](O)C[C@H]1CC[C@@H]1[C@@H]2CC[C@@]2(C)C(=O)CC[C@@H]12` (single isomer, unassigned) [compound ent-2, ent-androsterone]: the EC50 in test [1] (setting [5]) is 1420 ± 180 nM.
In the case of `C[C@@]12CC[C@H](O)C[C@H]1CC[C@@H]1[C@@H]2[C@H](OCc2ccccc2)C[C@@]2(C)C(=O)CC[C@@H]12` (single isomer, unassigned) [compound ent-4, (3β,5β,8α,9β,10α,11α,13α,14β)-11-Benzyloxy-3-hydroxyandrostan-17-one], the “effect on GABA-mediated currents” value in test [2] is “weakly inhibit”.
For the compound `C[C@@]12CC[C@H](O)C[C@H]1C[C@@H](OCc1ccccc1)[C@@H]1[C@@H]2CC[C@@]2(C)C(=O)CC[C@@H]12` (single isomer, unassigned) [compound ent-6, (3β,5β,7α,8α,9β,10α,13α,14β)-7-Benzyloxy-3-hydroxyandrostan-17-one], the “effect of the α1 Q241L mutation on potentiation of GABA currents” value (from here on “effect of the α1 Q241L mutation”) in test [3] (compound 1 TM) was “abolishes, completely or nearly completely”.
`C[C@@]12CC[C@H](O)C[C@H]1C[C@@H](OCc1ccccc1)[C@@H]1[C@@H]2CC[C@]2(C)[C@H]1CC[C@]21CO1` (single isomer, unassigned) [compound ent-7, (3β,5β,7α,8α,9β,10α,13α,14β,17α)-Spiro[7-Benzyoxyandrostane-17,2′-oxiran]-3-ol]: the “effect of the α1 Q241L mutation” value in test [3] (compound 0.5 TM) is listed as “abolishes, completely or nearly completely”.
Take `C[C@@]12CC[C@H](O)C[C@H]1CC[C@@H]1[C@@H]2CC[C@]2(C)[C@H]1CC[C@]21CO1` (single isomer, unassigned) [ent-3]: the 50% effective concentration (EC50) in test [1] (setting [5]) is 1080 ± 10 nM.
Take `CC(=O)[C@H]1CC[C@H]2[C@@H]3CC[C@H]4C[C@H](O)CC[C@]4(C)[C@H]3CC[C@]12C` [compound 1, allopregnanolone]: the “effect of the α1 Q241L mutation” value in test [3] (compound 0.5 TM) was “eliminates the potentiation”. The EC50 was 5500 ± 500 nM in test [1] (read-out: Tadpole LSR EC50, loss of swimming reflex, literature values ref 27) and 420 ± 40 nM in test [1] (read-out: tadpole LRR EC50, loss of righting reflex, literature values ref 27).
Take `C[C@]12CC[C@@H](O)C[C@@H]1CC[C@@H]1[C@@H]2CC[C@]2(C)C(=O)CC[C@@H]12` [compound 2, androsterone]: the EC50 in test [1] (setting [5]) was 3380 ± 900 nM.
As to `C[C@]12CC[C@@H](O)C[C@@H]1CC[C@@H]1[C@@H]2CC[C@@]2(C)[C@H]1CC[C@@]21CO1` [compound 3], in test [1] (setting [5]), the EC50 was 1350 ± 10 nM.
In the case of `C[C@]12CC[C@@H](O)C[C@@H]1CC[C@@H]1[C@@H]2[C@@H](OCc2ccccc2)C[C@]2(C)C(=O)CC[C@@H]12` [compound 4, (3α,5α,11β)-11-Benzyloxy-3-hydroxyandrostan-17-one], the “effect of the α1 Q241L mutation” value in test [3] (compound 1 TM) is “abolishes, completely or nearly completely”.
Turning to `C[C@]12CC[C@@H](O)C[C@@H]1CC[C@@H]1[C@@H]2[C@@H](OCc2ccccc2)C[C@@]2(C)[C@H]1CC[C@@]21CO1` [compound 5, (3α,5α,11β,17β)-Spiro[11-benzyloxyandrostane-17,2′-oxiran]-3-ol], the “effect of the α1 Q241L mutation” value in test [3] (compound 0.5 TM) is on record as “abolishes, completely or nearly completely”.
As to `C[C@]12CC[C@@H](O)C[C@@H]1C[C@H](OCc1ccccc1)[C@@H]1[C@@H]2CC[C@]2(C)C(=O)CC[C@@H]12` [compound 6, (3α,5α,7β)-7-Benzyloxy-3-hydroxyandrostan-17-one], the “effect on GABA-mediated currents” value in test [2] is listed as “weakly inhibit”. Further, in test [4], the “Tadpole LSR EC50” value is on record as “None^e”.
Consider `C[C@]12CC[C@@H](O)C[C@@H]1C[C@H](OCc1ccccc1)[C@@H]1[C@@H]2CC[C@@]2(C)[C@H]1CC[C@@]21CO1` [compound 7, (3α,5α,7β,17β)-Spiro-[7-Benzyloxyandrostane-17,2′-oxiran]-3-ol], for which the “effect on GABA-mediated currents” value in test [2] is reported as “weakly inhibit”.
